Compound activity deposited in PubChem by The Scripps Research Institute Molecular Screening Center.
Most compounds without a hit are left out; they make up all but 2% or so of the library.
HCV NS3 hel inh – HCV NS3 helicase inhibition. NS3 helicase DNA unwinding, Cy5 molecular beacon fluorescence. inhibition, % at 10.9 µM. 0.56% of 290,000 active. AID 1800;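 active = inhibition above the mean of all tested compounds plus 3 SD, set per campaign, cut at about 35% in these data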;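 note: 0% = DMSO wells and 100% = thioflavine S control wells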
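assay system = NS3 helicase fragment of HCV | buffer or medium = MOPS pH 6.5, MgCl2, DTT, Tween20, BSA | timing = 60 min unwinding reaction at 25 °C after ATP addition | signal = Cy5 beacon fluorescence read at start and 1 h | read-out basis = % inhibition of unwinding | control set = low DMSO, high thioflavine S at 110 µM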
GPR7 antagonist – antagonists of human GPR7 (neuropeptides B/W receptor 1). P48145. GPR7-expressing cells, fluorescence antagonist assay. inhibition, % at 4.4 µM. 1.1% of 290,000 active; in the data active = inhibition above about 16%, passing the limit was not always enough;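 note: cells stimulated with the agonist NPW; 0% = agonist with vehicle and 100% = vehicle without agonist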
Target sequence (P48145 whole entry, looked up): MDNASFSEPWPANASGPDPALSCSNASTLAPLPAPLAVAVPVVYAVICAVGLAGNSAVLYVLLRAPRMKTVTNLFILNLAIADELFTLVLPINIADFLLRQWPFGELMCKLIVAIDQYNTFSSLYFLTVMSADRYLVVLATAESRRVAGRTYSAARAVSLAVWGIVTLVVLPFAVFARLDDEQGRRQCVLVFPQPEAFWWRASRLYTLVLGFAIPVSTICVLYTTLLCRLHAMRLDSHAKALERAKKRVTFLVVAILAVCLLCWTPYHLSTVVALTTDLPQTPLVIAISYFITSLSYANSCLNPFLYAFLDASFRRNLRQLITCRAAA
DNA FID counter-1 – fluorescent intercalator displacement, NS3 helicase counter-screen; inhibition, % at 7.9 µM; AID 1845; 0.17% of 290,000 active; DNA fluorescent intercalator displacement, fluorescence;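 note: 0% = vehicle and 100% = reference compound; higher means more ethidium bromide displaced from hairpin DNA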
EBNA-1 inhibitor – blocks EBNA-1 binding to DNA. EBNA-1 DNA binding, fluorescence polarization. 0.34% of 300,000 active. inhibition, % at 14.8 µM; in the data active = inhibition above about 28%
ZTA counter – blocks Epstein-Barr virus ZTA, an EBNA-1 counter-screen. P03206. ZTA-DNA binding, fluorescence polarization. inhibition, % at 11 µM. 0.15% of 320,000 active; in the data active = inhibition above about 33%
Target sequence (P03206 whole entry, looked up): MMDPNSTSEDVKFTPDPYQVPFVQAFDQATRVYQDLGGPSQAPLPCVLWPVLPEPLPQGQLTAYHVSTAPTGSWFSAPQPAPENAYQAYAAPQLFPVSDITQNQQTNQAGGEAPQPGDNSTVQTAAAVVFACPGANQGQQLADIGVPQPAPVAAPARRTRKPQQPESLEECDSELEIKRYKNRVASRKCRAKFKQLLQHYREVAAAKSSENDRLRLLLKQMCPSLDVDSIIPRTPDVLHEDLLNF
NS3 hel confirm – HCV NS3 helicase inhibition, confirmation assay. shares compounds with HCV NS3 hel inh. NS3 helicase DNA unwinding, Cy5 molecular beacon fluorescence. inhibition, % at 10.9 µM. 31% of 1,600 active. AID 1943;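 active = inhibition above the mean of all tested compounds plus 3 SD, cutoff set per campaign, cut at about 36% in these data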
DNA FID counter-2 – intercalator displacement, NS3 helicase counter-screen; 4% of 1,600 active; AID 1945; DNA fluorescent intercalator displacement, fluorescence; inhibition, % at 7.9 µM; shares compounds with HCV NS3 hel inh;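 note: 0% = vehicle and 100% = reference compound; higher means more displacement of ethidium bromide from the DNA hairpin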
An asterisk follows results filed as active; / = no result given. Cut-off read from the data, not from the text of the source, unless noted: active = inhibition above about 37%; inactive = the rest.

SMILES	HCV NS3 hel inh	GPR7 antagonist	DNA FID counter-1	EBNA-1 inhibitor	ZTA counter	NS3 hel confirm	DNA FID counter-2
COc1cc([C@@H]2c3cc4c(cc3[C@H](O)[C@H]3COC(=O)[C@H]23)OCO4)cc(OC)c1OC	-3.0	15.5	-16.5	5.0	-12.1	/	/
C#CCOc1c(Cl)cc(/C=C2/C(=O)ON=C2C)cc1OCC	56.6*	5.7	-25.7	-1.2	-12.4	71.4*	16.1
COc1ccc(NC(=O)C(c2ccc(Cl)cc2)C(C)C)cn1 (stereo unspecified)	-10.5	-1.1	-15.6	2.5	-1.7	/	/
O=C(NNC(=O)c1cc2ccccc2cc1O)Nc1ccccc1F	45.8*	-13.9	-9.5	-0.7	-2.4	-7.5	-3.8
COc1ccc(CCN2CC(C(=O)N(C)Cc3ccc(C)o3)CCC2=O)cc1 (stereo unspecified)	3.4	-3.7	-20.6	-12.4	-5.5	/	/
O=[N+]([O-])c1cc(Cl)ccc1NCCNc1ncc(C(F)(F)F)cc1Cl	-15.4	-9.6	-2.3	17.2	9.8	/	/
COc1cc(OC)c(-c2sc(Nc3ccccc3)n[n+]2-c2ccc(F)cc2)cc1OC	26.9	3.4	-4.6	3.0	-1.2	/	/
CCC(=O)Nc1ccc(C(=O)CSc2nnc(-c3ccccc3F)n2C2CC2)cc1	51.7*	10.9	-24.9	-4.2	2.5	-6.4	-20.7
O=C(COC(=O)/C=C/c1ccco1)NCc1ccccc1Cl	-4.3	-14.8	-15.3	-5.5	2.7	/	/
CN(C)c1ccc(/C=C2\SC(N3CCCCC3)=NC2=O)cc1	10.7	-7.9	-28.5	-7.1	-2.5	/	/
CC1CC/C(=C\c2ccc3c(c2)OCO3)C(=O)/C1=C/c1ccc2c(c1)OCO2 (stereo unspecified)	37.6*	3.3	-18.1	-3.7	-13.7	-8.0	0.7
COc1ccc(O)c(CN2CCCC(C(=O)Nc3cccc(-n4cccn4)c3)C2)c1 (stereo unspecified)	-8.0	-3.7	9.8	/	/	/	/
O=C(COC(=O)/C=C/c1ccco1)Nc1ncc(C(F)(F)F)cc1Cl	54.8*	-3.8	-20.8	-1.2	12.6	7.3	-18.3
O=C(COC(=O)CCc1c[nH]c2ccccc12)NCc1ccc(Cl)cc1	-6.4	-2.9	-14.4	-3.8	5.4	/	/
Cc1ccc(-c2csc(Cc3nc(-c4ccc5c(c4)CCC(=O)N5)cs3)n2)cc1	40.2*	-9.0	-26.1	10.8	0.9	-3.1	-10.3
O=C1/C(=C/c2cccc(F)c2)SC(=S)N1NS(=O)(=O)c1ccccc1	36.8*	-4.1	-14.8	4.8	0.8	69.7*	-6.5
COC(=O)c1c(-c2ccc(C)cc2)csc1NC(=O)C1CC=CCC1C(=O)O (stereo unspecified)	38.6*	-3.0	-41.6	-6.6	5.7	53.4*	-22.3
COc1cc(SC)ccc1C(=O)Nc1cccc(S(=O)(=O)NC2=NCCC2)c1	/	/	/	/	2.6	/	/
O=C(O)CN1C(=O)/C(=C/c2ccc(N3CCCCC3)o2)SC1=S	61.2*	-8.8	-29.4	-3.6	3.0	27.4	-0.4
COc1ccc(/C=N/NC2=NS(=O)(=O)c3ccccc32)cc1OC(C)=O	51.5*	-0.1	-7.1	-10.2	0.8	-0.2	-1.1
Cc1cc2nc3c(=O)n(CCc4ccccc4)c(=O)[nH]c3nc2cc1N	38.1*	-0.8	-5.1	-4.2	-1.4	6.0	8.8
O=C(Nc1ccccc1N1CCN(C(=O)c2ccccc2)CC1)c1ccc(Cl)cc1	-1.7	4.0	-31.6	4.8	3.0	/	/
CN(C)CCCNC(=O)C(=O)NCC(c1cccs1)S(=O)(=O)c1ccc(F)cc1 (stereo unspecified)	/	/	/	6.8	-12.1	/	/
Cc1ccc(NC(=O)CCCN2C(=O)NC(C)(C)C2=O)cc1	/	/	/	/	-1.0	/	/
N#CC1=C(S)N(c2ccccc2)C(c2ccc(-c3ccccc3Cl)o2)NC1=O (stereo unspecified)	42.2*	-6.9	-8.7	1.2	-5.1	51.1*	0.9
SMILES	HCV NS3 hel inh	GPR7 antagonist	DNA FID counter-1	EBNA-1 inhibitor	ZTA counter	NS3 hel confirm	DNA FID counter-2
COc1ccc(NC(=O)c2c(NC(=O)CCC(=O)O)sc(-c3ccccc3)c2C)cc1	37.3*	-8.5	-33.3	-4.6	-13.8	52.6*	-9.4
CCc1cc(C(=O)N(C)CC(=O)N(CC(C)C)c2c(N)n(CC(C)C)c(=O)[nH]c2=O)sc1C	4.3	-24.9	-46.9	8.9	3.3	/	/
Cc1cccc(Nc2nnc(SC/C(O)=C(\C#N)c3nc4ccccc4[nH]3)s2)c1C	48.0*	-6.4	-14.7	0.4	-2.1	-8.8	-16.8
O=c1c2cc(Br)ccc2nc(-c2ccc(Cl)cc2)n1O	36.6*	-11.9	-13.8	3.4	-16.4	40.2*	8.6
CCCCOc1ccc(-c2nnc(N)s2)cc1	-3.6	-15.8	-7.7	6.9	-3.2	/	/
O=C(COC(=O)CCc1c[nH]c2ccccc12)NCc1ccccc1	42.8*	1.2	-26.3	3.1	7.0	9.1	-25.7
CC(CCC(=O)O)C1CCC2C3CCC4C[C@H](O)CCC4(C)C3CC(=O)C12C (stereo partly specified)	40.5*	2.8	-54.2	3.5	0.5	-21.5	-13.3
CC(=C\c1ccco1)/C=C1/SC(=S)N(CC(=O)O)C1=O	44.8*	-0.6	-24.4	3.5	-15.8	3.1	-1.0
COc1ccc(C(=O)N/N=C(\C)c2ccc3c(c2)C2C=CCC2C(c2ccccc2)N3)cc1 (stereo unspecified)	14.3	-0.2	-8.4	0.8	-3.8	/	/
COc1ccc(OC2C(=O)N(Cc3ccc(F)cc3)C2c2ccc(OC)c(OC)c2)cc1 (stereo unspecified)	-10.4	-6.3	-34.2	0.7	5.3	/	/
COc1cc(/C=C/C(=O)OCC(=O)N2CCCc3ccccc32)ccc1OC(F)F	/	/	/	-10.0	-4.3	/	/
CCSc1nsc(NC(=O)Nc2ccccc2F)n1	5.2	1.2	-5.6	-0.6	17.9	/	/
CCOC(=O)c1cc(-c2ccc(/C=C3/C(=O)NC(=O)C(C#N)=C3C)o2)ccc1Cl	49.6*	-7.4	5.3	-1.0	-8.2	71.2*	75.1*
CC1CCC2C(C1)OS(=O)(=O)NC2(C)C (stereo unspecified)	41.0*	5.4	-19.2	8.6	2.2	0.7	-1.6
Cc1c(NC(=O)CN2C(=O)NC3(CCCC3)C2=O)c(=O)n(-c2ccccc2)n1C	36.3*	9.0	-0.8	-6.5	-15.1	-3.8	16.1
CC(C)(C)NC(=O)NC(=O)CSc1cccc(C(F)(F)F)c1	36.7*	-17.1	-21.6	3.8	13.2	-9.7	7.0
CN(C)CCCN(Cc1cc2cc3c(cc2[nH]c1=O)OCO3)C(=S)Nc1cccc(Cl)c1	-24.1	6.0	32.4	-12.0	-14.5	/	/
N=c1n(Cc2ccccc2)c2ccccc2n1CC(O)COc1ccccc1 (stereo unspecified)	-57.9	14.9	32.1	-7.8	-14.4	/	/
COc1ccc(-c2nn(Cc3ccccc3)cc2C(=O)N2CCN(c3ncccn3)CC2)cc1OC	/	/	/	/	-7.6	/	/
COc1ccc(CCNC(=O)c2cc(-c3ccccn3)nc3ccccc23)cc1	/	/	/	/	-7.6	/	/
O=C(O)c1ccc2c(c1)[C@@H]1C=CC[C@@H]1[C@H](c1ccccn1)N2	59.4*	-8.1	-20.3	20.0	79.8*	60.0*	2.8
Clc1cccc(-c2sc(Nc3ccccc3)n[n+]2-c2ccccc2)c1Cl	69.4*	-5.9	-10.1	4.4	7.7	9.3	19.9
O=C1NN(c2ccccc2)C(=O)/C1=C\c1ccccc1	49.5*	-9.7	-14.7	/	/	-28.3	13.2
CCn1c(SCC(=O)Nc2ccc3[nH]c(=O)[nH]c3c2)nc2ccccc21	/	/	/	/	-5.6	/	/
